Results taken from ChEMBL document CHEMBL4673258, “Discovery of IPN60090, a Clinical Stage Selective Glutaminase-1 (GLS-1) Inhibitor with Excellent Pharmacokinetic and Physicochemical Properties” (J Med Chem, 2020).

Tests used:
[1] = Cmax in Sprague-Dawley rat at 3 mg/kg, po administered via gavage by LC-MS/MS analysis; type: ADME, organism-based; design: route oral, dose 3 mg/kg; settings: in vivo
Method in brief: (§1)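 Male Sprague-Dawley rats (200–300 g), fasted overnight and fed 4 h postdose, given the bis-hydrochloride salt at 3 mpk by oral gavage. Tail-vein blood into K2EDTA taken predose and at 0.083–24 h (0.083, 0.25, 0.5, 1, 2, 4, 8, 24 h). Plasma analysed by LC-MS/MS; Cmax and AUClast derived from the oral dose.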

[2] = Volume of distribution at steady state in Beagle dog at 0.3 mg/kg, iv by LC-MS/MS analysis; type: ADME, organism-based, Canis lupus familiaris; settings: in vivo; for Vdss: 0.3 mg/kg
Method in brief: (§2)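 Bis-hydrochloride salt given to male Sprague-Dawley rats (200–300 g) or male beagle dogs (7–10 kg), fasted overnight and fed 4 h postdose. IV dose 0.3 mg/kg (rat dorsal foot vein, dog cephalic vein) or PO gavage 3 mg/kg.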

[3] = Oral bioavailability in Beagle dog at 3 mg/kg administered via gavage by LC-MS/MS analysis; type: ADME, organism-based, Canis lupus familiaris; settings: in vivo; method in brief: as §2
[4] = AUClast in Sprague-Dawley rat at 3 mg/kg, po administered via gavage by LC-MS/MS analysis; type: ADME, organism-based; design: route oral, time 0 - last, dose 3 mg/kg; settings: in vivo; method in brief: as §1
[5] = AUClast in Beagle dog at 3 mg/kg, po administered via gavage by LC-MS/MS analysis; type: ADME, organism-based, Canis lupus familiaris; design: time 0 - last, route oral, dose 3 mg/kg; settings: in vivo
Method in brief: (§3)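 Male beagle dogs (7–10 kg), fasted overnight and fed 4 h postdose, received the bis-hydrochloride salt at 3 mpk by oral gavage. Plasma concentrations by LC-MS/MS; Cmax and AUClast from the oral dose.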

[6] = Cmax in Beagle dog at 3 mg/kg, po administered via gavage by LC-MS/MS analysis; type: ADME, organism-based, Canis lupus familiaris; design: route oral, dose 3 mg/kg; settings: in vivo; method in brief: as §3
[7] = Half life in Sprague-Dawley rat at 0.3 mg/kg, iv by LC-MS/MS analysis; type: ADME, organism-based; settings: in vivo; method in brief: as §2
[8] = Half life in Beagle dog at 0.3 mg/kg, iv by LC-MS/MS analysis; type: ADME, organism-based, Canis lupus familiaris; settings: in vivo; for t1/2: 0.3 mg/kg; method in brief: as §2
[9] = Volume of distribution at steady state in Sprague-Dawley rat at 0.3 mg/kg, iv by LC-MS/MS analysis; type: ADME, organism-based; settings: in vivo; method in brief: as §2
[10] = Oral bioavailability in Sprague-Dawley rat at 3 mg/kg administered via gavage by LC-MS/MS analysis; type: ADME, organism-based; settings: in vivo; method in brief: as §2
[11] = Intrinsic clearance in dog hepatocytes […] at 2 uM measured after 15 to 120 mins by LC-MS analysis; type: ADME, cell-based, Canis lupus familiaris, Hepatocyte; settings: time 15-120 min
Method in brief: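 Hepatocytes at 2×10^6 viable cells/mL, mixed with an equal volume of 2 μM compound in KHB buffer. Incubated at 37 °C and quenched with ACN at 0, 15, 30, 60 and 120 min. Analysed by LC/MS, with percent remaining from peak area ratio to internal standard against 0 min. Half-life from a single-phase exponential fit.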

[12] = Permeability across apical to basolateral side in human Caco-2 cells at 10 uM measured after 90 mins by LC-MS/MS analysis; type: ADME, cell-based
Method in brief: (§4)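 Caco-2 monolayers grown 21–28 days on polycarbonate filter inserts, with TEER and Lucifer Yellow checked before and after. Compound at 10 μM in HBSS with 25 mM HEPES, pH 7.4. Run A→B and B→A at 37 °C for 90 min. Receiver and donor samples quantified by LC-MS/MS.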

[13] = Permeability across basolateral to apical side in human Caco-2 cells at 10 uM measured after 90 mins by LC-MS/MS analysis; type: ADME, cell-based; method in brief: as §4
[14] = rat, microsomes, 0.75 h, 1 µM
[15] = AUClast in CD-1 mouse at 10 mg/kg, po administered via gavage by LC-MS/MS analysis; type: ADME, organism-based; design: time 0 - last, route oral, dose 10 mg/kg; settings: in vivo
Method in brief: (§5)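 Female CD-1 mice (20–30 g), food and water ad libitum, given the bis-hydrochloride salt at 10 mpk by oral gavage. Plasma quantified by LC-MS/MS; Cmax and AUClast from the oral dose.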

[16] = Half life in cynomolgus monkey at 0.3 mg/kg, iv by LC-MS/MS analysis; type: ADME, organism-based, Macaca fascicularis; settings: in vivo
Method in brief: (§6)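 Bis-hydrochloride salt dosed 0.3 mg/kg IV and 3 mg/kg PO (mouse: 3 mg/kg IV, 10 mg/kg PO); female CD-1 mice, male beagle dogs, male cynomolgus monkeys; monkeys and dogs fasted overnight and fed 4 h postdose. IV via tail (mouse) or cephalic vein; PO by oral (mouse) or nasal (monkey) gavage. K2EDTA plasma sampled predose to 24 h; LC-MS/MS. CL, Vdss, t1/2 from IV; F% from oral dose.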

[17] = Free plasma concentration in NSG mouse xenografted with human H460 cells at 250 mg/kg, po administered as single dose via gavage measured after 8 hrs by LC-MS analysis; type: ADME, organism-based; settings: in vivo
[18] = Cmax in cynomolgus monkey at 3 mg/kg, po administered via gavage by LC-MS/MS analysis; type: ADME, organism-based, Macaca fascicularis; design: route oral, dose 3 mg/kg; settings: in vivo
Method in brief: (§7)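 Male cynomolgus monkeys (3–5 kg), fasted overnight and fed 4 h postdose, dosed with the bis-hydrochloride salt at 3 mpk by nasal gavage. Blood from saphenous or cephalic vein into K2EDTA at predose and 0.083–24 h (0.083, 0.25, 0.5, 1, 2, 4, 8, 24 h). Plasma quantified by LC-MS/MS; Cmax and AUClast from the oral dose.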

[19] = Free plasma concentration in NSG mouse xenografted with human H460 cells at 10 mg/kg, po administered as single dose via gavage measured after 24 hrs by LC-MS analysis; type: ADME, organism-based; settings: in vivo
[20] = Oral bioavailability in cynomolgus monkey at 3 mg/kg administered via gavage by LC-MS/MS analysis; type: ADME, organism-based, Macaca fascicularis; settings: in vivo; method in brief: as §6
[21] = Clearance in cynomolgus monkey at 0.3 mg/kg, iv by LC-MS/MS analysis; type: ADME, organism-based, Macaca fascicularis; settings: in vivo; method in brief: as §6
[22] = AUClast in cynomolgus monkey at 3 mg/kg, po administered via gavage by LC-MS/MS analysis; type: ADME, organism-based, Macaca fascicularis; design: route oral, time 0 - last, dose 3 mg/kg; settings: in vivo; method in brief: as §7
[23] = Free plasma concentration in NSG mouse xenografted with human H460 cells at 250 mg/kg, po administered as single dose via gavage measured after 24 hrs by LC-MS analysis; type: ADME, organism-based; settings: in vivo
[24] = Cmax in CD-1 mouse at 10 mg/kg, po administered via gavage by LC-MS/MS analysis; type: ADME, organism-based; design: route oral, dose 10 mg/kg; settings: in vivo; method in brief: as §5
[25] = Volume of distribution at steady state in cynomolgus monkey at 0.3 mg/kg, iv by LC-MS/MS analysis; type: ADME, organism-based, Macaca fascicularis; settings: in vivo, read-out: Vdss; method in brief: as §6
[26] = Free plasma concentration in NSG mouse xenografted with human H460 cells at 50 mg/kg, po administered as single dose via gavage measured after 8 hrs by LC-MS analysis; type: ADME, organism-based; settings: in vivo
Method in brief: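 Female NSG mice, 6–10 weeks old, bearing H460 tumours (5×10^5 cells with matrigel 1:1) of 300–400 mm³. Given a single oral gavage dose of bis-hydrochloride salt in 0.5% methylcellulose. Six animals per group. Free plasma concentration taken at 8 or 24 h, given as mean with standard deviation.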

[27] = Clearance in Beagle dog at 0.3 mg/kg, iv by LC-MS/MS analysis; type: ADME, organism-based, Canis lupus familiaris; settings: in vivo; method in brief: as §6
[28] = Oral bioavailability in CD-1 mouse at 10 mg/kg administered via gavage by LC-MS/MS analysis; type: ADME, organism-based; settings: in vivo; method in brief: as §6
[29] = Half life in CD-1 mouse at 3 mg/kg, iv by LC-MS/MS analysis; type: ADME, organism-based; settings: in vivo; method in brief: as §6
[30] = Volume of distribution at steady state in CD-1 mouse at 3 mg/kg, iv by LC-MS/MS analysis; type: ADME, organism-based; settings: in vivo, read-out: Vdss; method in brief: as §6
[31] = Free plasma concentration in NSG mouse xenografted with human H460 cells at 10 mg/kg, po administered as single dose via gavage measured after 8 hrs by LC-MS analysis; type: ADME, organism-based; settings: in vivo
[32] = Cmax in Sprague-Dawley rat at 2 mg/kg, po administered via gavage by LC-MS/MS analysis; type: ADME, organism-based; design: route oral, dose 2 mg/kg; settings: in vivo
[33] = AUClast in Sprague-Dawley rat at 2 mg/kg, po administered via gavage by LC-MS/MS analysis; type: ADME, organism-based; design: route oral, time 0 - last, dose 2 mg/kg; settings: in vivo
[34] = Oral bioavailability in Sprague-Dawley rat at 2 mg/kg administered via gavage by LC-MS/MS analysis; type: ADME, organism-based; settings: in vivo
[35] = Intrinsic clearance in monkey liver microsomes assessed per kg protein at 1 uM measured up to 45 mins in presence of NADPH by LC-MS/MS analysis; type: ADME, Macaca mulatta, Microsome; settings: rhesus monkey, 0.75 h
[36] = Intrinsic clearance in mouse hepatocytes […] at 2 uM measured after 15 to 120 mins by LC-MS analysis; type: ADME, cell-based, Hepatocyte; settings: time 15-120 min
[37] = Intrinsic clearance in monkey hepatocytes […] at 2 uM measured after 15 to 120 mins by LC-MS analysis; type: ADME, cell-based, Macaca mulatta, Hepatocyte; settings: rhesus monkey, time 15-120 min
[38] = human, microsomes, 0.75 h, 1 µM
[39] = Intrinsic clearance in mouse liver microsomes assessed per kg protein at 1 uM measured up to 45 mins in presence of NADPH by LC-MS/MS analysis; type: ADME, Microsome; settings: 0.75 h

CNC(=O)c1cn(C[C@H](F)CCc2ccc(NC(=O)Cc3cc(OC4CC(F)(F)C4)ccn3)nn2)nn1.Cl
Cmax [1]: 5.8 µM
Vdss [2]: 0.5 L/kg
F [3]: 34%
AUClast [4]: 16 µM·h
AUClast [5]: 10 µM·h
Cmax [6]: 2.7 µM
t1/2 [7]: 1.2 h
t1/2 [8]: 2.3 h
Vdss [9]: 0.2 L/kg
F [10]: 48%

CNC(=O)c1cn(C[C@H](F)CCc2ccc(NC(=O)Cc3cc(OC4CC(F)(F)C4)ccn3)nn2)nn1
CLint [11]: 4 mL/min/kg
permeability [12]: 1.8 10^-6 cm/s
permeability [13]: 20 10^-6 cm/s

CNC(=O)c1cn(CCCCc2ccc(NC(=O)Cc3cc(OCC(F)(F)F)ccn3)nn2)nn1
CLH [14]: 0.4 mL/min

CNC(=O)c1cn(C[C@H](F)CCc2ccc(NC(=O)Cc3cc(C(F)(F)F)cc(C)n3)nn2)nn1
Cmax [1]: 4.4 µM
Vdss [2]: 0.2 L/kg
F [3]: 21%
CLint [11]: 9 mL/min/kg
AUClast [4]: 24 µM·h
AUClast [5]: 23 µM·h
permeability [12]: 7.7 10^-6 cm/s
Cmax [6]: 4.5 µM
t1/2 [7]: 3.3 h
t1/2 [8]: 2.6 h
Vdss [9]: 0.2 L/kg
F [10]: 28%
permeability [13]: 25 10^-6 cm/s

CNC(=O)c1cn(C[C@H](F)CCc2ccc(NC(=O)Cc3cc(OC4CC(F)(F)C4)cc(C)n3)nn2)nn1.Cl.Cl
AUClast [15]: 67 µM·h
half-life [16]: 0.9 h
Cp(f) [17]: 0.316 µM
Cmax [18]: 6.5 µM
Cmax [1]: 32 µM
Cp(f) [19]: 0.006 µM
bioavailability [20]: 72%
clearance [21]: 8 mL/min/kg
AUC(0-t) [22]: 8.7 µM·h
Vd ([2]; Beagle, read-out: Vdss): 0.18 L/kg
F [3]: > 100%
Cp(f) [23]: 0.316 µM
AUClast [4]: 208 µM·h
Cmax [24]: 19 µM
Vd [25]: 0.31 L/kg
Cp(f) [26]: 0.198 µM
clearance [27]: 0.59 mL/min/kg
AUClast [5]: 250 µM·h
Cmax [6]: 31 µM
t1/2 [7]: 5.3 h
F [28]: 89%
half-life [29]: 1 h
Vd [30]: 0.27 L/kg
half-life ([8]; Beagle): 5.3 h
Cp(f) [31]: 0.029 µM
Vdss [9]: 0.1 L/kg
F [10]: 70%

CNC(=O)c1cn(C[C@H](F)CCc2ccc(NC(=O)Cc3cc(-c4cccc(OC(F)(F)F)c4)ccn3)nn2)nn1.Cl
Vdss [2]: 0.5 L/kg
F [3]: 8%
Cmax [32]: 0.35 µM
AUClast [5]: 2.5 µM·h
Cmax [6]: 0.58 µM
t1/2 [7]: 2.7 h
AUClast [33]: 1.2 µM·h
t1/2 [8]: 2.5 h
F [34]: 19%
Vdss [9]: 1 L/kg

CNC(=O)c1cn(C[C@H](F)CCc2ccc(NC(=O)Cc3cc(OC4CC(F)(F)C4)cc(C)n3)nn2)nn1 [IPN-60090]
CLint [35]: 21 mL/min/kg
CLint [36]: 16 mL/min/kg
CLint [37]: 12 mL/min/kg
CLint [11]: 7 mL/min/kg
CLH [38]: <= 0.7 ml/min
CLint [39]: 55 mL/min/kg
permeability [12]: 5.2 10^-6 cm/s
permeability [13]: 25 10^-6 cm/s
